# From PubChem BioAssay
# The list is not random: actives were taken first. Their share in the collection is about 6.9%.
# FAK inh – FAK (human) kinase inhibition. Q05397. 0.84% of 97,000 active. inhibition, %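 (tested at 7 µM)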. biochemical FAK kinase activity assay. AID 727; in the data active = inhibition above about 19%
# PTK2B oligo ant – Pyk2 (human) oligomerization antagonism | Q293 cells, Pyk2 FERM NanoBiT luminescence; stronger effect = lower value | z-score (the deposit names both 25 µM and 10 µM) | 0.83% of 99,000 active;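 active = Z-score of -3 or lower, scaled per plate to the spread of control and sample wells; inactive = z-score above -3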;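 also: negative z-score means lost luminescence so less FERM oligomerization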
# Target sequence (Q14289 whole entry, looked up): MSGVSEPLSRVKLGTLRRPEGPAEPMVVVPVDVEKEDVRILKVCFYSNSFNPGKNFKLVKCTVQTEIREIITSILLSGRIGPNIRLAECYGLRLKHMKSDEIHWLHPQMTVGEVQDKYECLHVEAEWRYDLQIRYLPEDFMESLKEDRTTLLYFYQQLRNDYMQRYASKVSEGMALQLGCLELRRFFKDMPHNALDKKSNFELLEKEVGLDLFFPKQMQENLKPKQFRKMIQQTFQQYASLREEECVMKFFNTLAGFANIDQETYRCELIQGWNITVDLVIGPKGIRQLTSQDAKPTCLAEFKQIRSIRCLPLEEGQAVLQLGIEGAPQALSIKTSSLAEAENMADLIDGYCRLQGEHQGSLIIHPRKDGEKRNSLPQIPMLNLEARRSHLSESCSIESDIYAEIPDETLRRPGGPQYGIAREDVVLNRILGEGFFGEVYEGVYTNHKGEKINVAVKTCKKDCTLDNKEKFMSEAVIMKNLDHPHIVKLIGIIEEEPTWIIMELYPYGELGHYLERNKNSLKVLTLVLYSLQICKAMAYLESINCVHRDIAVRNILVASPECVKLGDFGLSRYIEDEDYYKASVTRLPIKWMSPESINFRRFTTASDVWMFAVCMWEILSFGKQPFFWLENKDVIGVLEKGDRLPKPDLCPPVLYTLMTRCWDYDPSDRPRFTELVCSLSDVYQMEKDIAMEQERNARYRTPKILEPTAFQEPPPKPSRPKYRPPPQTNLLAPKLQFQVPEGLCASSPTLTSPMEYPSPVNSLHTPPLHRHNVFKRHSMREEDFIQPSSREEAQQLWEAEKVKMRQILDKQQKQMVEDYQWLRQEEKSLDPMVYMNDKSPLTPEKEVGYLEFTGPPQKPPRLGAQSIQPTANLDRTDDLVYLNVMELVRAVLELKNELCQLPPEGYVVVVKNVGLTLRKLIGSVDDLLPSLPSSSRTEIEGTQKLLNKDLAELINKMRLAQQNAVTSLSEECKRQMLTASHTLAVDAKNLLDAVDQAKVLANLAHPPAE
# PostGolgi yeast – growth inhibition of a yeast mutant, post-Golgi transport screen | post-Golgi transport phenotypic cell assay | 0.9% of 98,000 active | inhibition, % at 10 µM;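 also: yeast cells grown in 1536-well plates; yeast grown about 18 h at 30C before absorbance read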
# Candida biofilm – kills Candida albicans biofilms. C. albicans biofilm + clotrimazole, Alamar Blue. 0.14% of 85,000 active. inhibition, % at 6 µM. AID 834;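 active = inhibition above 20%; inactive = inhibition below 20%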;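 also: preformed 24 hr biofilms exposed to compound for 48 hr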
# tolC growth inh – blocks growth of E. coli BW25113 tolC mutant; growth inhibition, % at 10 µM (by protocol); AID 573; 2.2% of 65,000 active; OD615;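 active = growth inhibition at or above a cutoff equal to the mean over every tested compound plus 3 SD, cut at about 60% in these data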;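 also: growth measured after 20 h incubation at 37 °C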
#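 test system = E. coli BW25113 ΔtolC::kan bacteria | medium = LB with kanamycin 50 µg/mL | signal = OD at 615 nm | schedule = 37 °C, 20 h exposure | evaluation = % inhibition of E. coli growth | compound dosing = one dose of 10 µM final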
# PostGolgi ctrl – inhibits growth of the yeast control strain | efflux-deficient yeast background strain, growth absorbance A615, 16 h | inhibition, % at 10 µM | 5% of 98,000 active | AID 738
# Hits are given with their value; n = inactive; x = no result given. Rule as the data show it, unless noted: active = inhibition above about 30%; inactive = the rest.
SMILES,FAK inh,PTK2B oligo ant,PostGolgi yeast,Candida biofilm,tolC growth inh,PostGolgi ctrl
CCCN1C2=NCCCN2c2ccccc21,n,n,n,n,x,38
Cc1cccc(N(CC(=O)NCc2ccc3c(c2)OCO3)C(=O)CCC(=O)Nc2ccccn2)c1C,n,-3.1,n,x,n,n
Cn1c(=O)[nH]c(=O)c2c1nc(N1CCCC1)n2CCCSc1nc2ccccc2o1,x,n,n,n,n,46
O=C(NCc1ccccc1)C1COc2ccccc2O1 (centres undefined),n,n,x,n,x,x
CCOc1ccc(C(=O)N2CCCC2)cc1,n,n,x,n,x,x
COc1cccc(-c2cc(C(=O)Nc3c(C)nn(Cc4ccccc4)c3C)no2)c1,n,n,n,n,n,n
COc1ccc(C)cc1S(=O)(=O)N1CCC(C)CC1,n,n,n,n,n,42
O=C1c2ccccc2NC(c2ccc(Cl)cc2Cl)N1O (centres undefined),n,n,n,n,n,n
CCc1ccc(N2CC(C(=O)Nc3cc(C)ccc3F)CC2=O)cc1 (centres undefined),n,n,n,n,n,n
CC1CCN(S(=O)(=O)c2ccc3c(c2)oc(=O)n3CC(=O)N2c3ccccc3CC2C)CC1 (centres undefined),n,x,n,n,n,n
CC1(c2ccccc2)CC(C)(C)N(C(=O)C2CCCO2)c2ccccc21 (centres undefined),n,n,n,n,x,66
c1ccc2c(c1)OCC(c1csc3ncnc(N4CCCC4)c13)O2 (centres undefined),n,n,n,n,x,n
Clc1cccc(Cl)c1CON/C=N/c1ncnc2sccc12,n,n,n,x,x,n
Cc1nn(Cc2ccc(Cl)c(Cl)c2)c(C)c1NC(=O)c1noc2c1CCCCC2,x,n,n,n,n,n
O=C(NCC1CCCO1)c1cccc(F)c1 (centres undefined),n,n,n,n,x,n
O=C(/C=C/c1cccc(Cl)c1)c1nc2ccccc2[nH]1,n,n,100,x,x,93
CC12CCC(c3c(C(=O)O)nn(-c4ccccc4)c31)C2(C)C (centres undefined),n,n,n,n,n,n
O=C(Nc1ncnc2sc3c(c12)CCCCC3)c1ccccc1,n,n,48,n,x,33
O=C(O)C1CCCCC1C(=O)Nc1nc(-c2cccs2)cs1 (centres undefined),n,n,n,n,n,n
CCC(C)n1c(=O)c(C(=O)Nc2ccccc2S(N)(=O)=O)c(O)c2ccccc21 (centres undefined),x,n,n,n,83,30
O=C(CCSc1ccc(Cl)c(Cl)c1)NC12CC3CC(CC(C3)C1)C2,n,n,n,x,x,39
Cc1cccc(C)c1OCC(=O)Nc1oc(-c2ccccc2)c(-c2ccccc2)c1C#N,n,-3.47,x,n,x,x
COc1ccc(-c2nncnn2)cc1,n,x,x,n,x,x
O=C(CSc1nnc(-c2cccnc2)n1-c1ccccc1)Nc1ccccc1,n,n,x,n,x,x
C=CCSc1nnc(-c2sc(-c3ccccc3)nc2C)n1C,n,n,n,x,x,n
SMILES,FAK inh,PTK2B oligo ant,PostGolgi yeast,Candida biofilm,tolC growth inh,PostGolgi ctrl
O=C(NCc1n[nH]c(=S)n1-c1cccc(Cl)c1)c1ccc(S(=O)(=O)N2CCCC2)cc1,n,n,n,x,n,n
COc1ccc(S(=O)(=O)Nc2ccccc2C(=O)NCc2ccco2)cc1Br,n,n,n,n,83,n
Cn1cc(C(c2ccccn2)c2cn(C)c3ccccc23)c2ccccc21,n,n,n,n,x,53
O=C(CSc1oc(-c2ccco2)nc1S(=O)(=O)c1ccc(Cl)cc1)NCC1CCCO1 (centres undefined),n,n,37,n,n,n
O=C(CSc1ccccn1)N1CCN(c2ccc(Cl)cc2)CC1,n,n,n,n,x,n
O=[N+]([O-])c1cccc(-c2ccc(/C=N/NC(=S)Nc3ccccc3)o2)c1,n,n,n,x,x,48
O=C(OCn1nnc2ccccc2c1=O)c1ccco1,n,x,n,n,x,n
CC(NS(=O)(=O)c1ccccc1)C(=O)Nc1nccs1 (centres undefined),n,n,n,n,n,n
O=c1[nH]c(=O)n(Cc2ccco2)c2c1C(C(F)(F)F)(C(F)(F)F)N=C(CCC1CCCCC1)N2,n,-4.1,n,n,x,n
COc1ccc(C(CC(=O)O)NC(=O)Cc2ccccc2)cc1OC (centres undefined),x,x,x,n,x,x
COC(=O)c1cccc(NC(=O)C2COc3ccccc3O2)c1 (centres undefined),n,n,n,n,n,39
CC1CN(c2nc3c(c(=O)n(Cc4ccc(Cl)c(Cl)c4)c(=O)n3C)n2C)CC(C)O1 (centres undefined),n,n,n,n,87,n
COc1ccc(CNc2oc(COc3ccccc3Cl)nc2C#N)cc1,n,n,n,n,n,n
CCOc1ccc2c(c1)-c1c(ssc1=S)C(C)(C)N2,n,n,n,x,x,31
Cc1cc(NC(c2ccc(Cl)cc2)c2ccc3cccnc3c2O)no1 (centres undefined),n,n,n,n,x,n
O=C(c1cc(Cl)ccc1Cl)N1CCOCC1,x,n,n,n,n,n
CCCCn1c(SCc2nc(N)nc(Nc3ccccc3C)n2)nc2ccccc2c1=O,n,n,n,n,x,n
CCc1ccccc1N1CCN(S(=O)(=O)c2cc(OC)ccc2OC)CC1,n,-3.3,n,n,n,n
Cc1nc(N)sc1-c1csc(Nc2ccc(Cl)cn2)n1,n,n,n,n,n,42
CCn1c(=O)c(C(=O)Nc2cnccn2)c(O)c2ccccc21,x,x,x,n,n,x
Clc1ccc(NC2(c3nnnn3C3CCCCC3)CCCCC2)cc1,n,n,n,x,x,n
O=C(COC(=O)CCC(=O)c1cccs1)Nc1ccc(S(=O)(=O)N2CCOCC2)cc1,x,n,n,n,n,41
CCCn1c(CCC(=O)O)ccc1-c1cccs1,n,n,n,n,n,n
NCCCC(=O)O,x,x,x,n,x,x
CC(=O)NC1C(c2nc3ccccc3s2)=C(c2ccccc2)C(=O)N1c1ccc(C)cc1 (centres undefined),n,n,64,n,x,n
SMILES,FAK inh,PTK2B oligo ant,PostGolgi yeast,Candida biofilm,tolC growth inh,PostGolgi ctrl
CC1Cc2ccccc2N1C(=O)CSc1nc(N)cc(=O)[nH]1 (centres undefined),n,x,n,x,x,n
Cc1nn(-c2ccccc2)c(C)c1/C=N\N1CCN(c2ccc(Cl)cc2)CC1,n,n,66,x,x,47
Cc1cccc(NC(=S)NNC(=O)CC(C)O)c1C (centres undefined),n,n,n,x,x,48
O=C(C1COc2ccccc2O1)N1CCN(Cc2ccc3c(c2)OCO3)CC1 (centres undefined),x,n,65.1,n,n,n
COc1ccc(N(CC(=O)Nc2cccc(C)c2C)S(=O)(=O)c2c(C)n[nH]c2C)cc1,n,-3.3,n,n,n,n
Cc1ccccc1NC(=S)NC(=O)CCc1ccccc1,n,n,n,x,x,n
Cc1ccc(C2C(C#N)=C(N)SC(N)=C2C#N)cc1,n,n,n,n,n,40
